The results in this text go back to ChEMBL document CHEMBL5634197, “Structural Evaluations of a Selective Human STINGA230 Agonist and Its Use in Macrophage Immunotherapies” (ACS Med Chem Lett, 2024).

pEC50: −log10 of the molar value. Activity calls are given as the source filed them. The calls are words filed in the database; no cut-off is given here.

The nature of assay [1]: Agonist activity at N-terminal his/SUMO tagged STING A230 in human THP-1 cells transfected with ISRE reporter assessed as increase in cGAMP-induced ISRE activation incubated for 48 hrs by luminescence based analysis. It counts as cell-based. The note with it: for pEC50: Homo sapiens, THP-1, 48 h, read-out: EC50; for EC50: thp-1.
The test system of assay [2] is THP-1. Nature of the assay: Upregulation of MX1 expression in human THP-1 cells at 50 uM measured after 6 hrs by RT-qPCR analysis. It counts as functional, cell-based. Summed up: (§1)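 THP-1 cells, which carry homozygous STING HAQ, were treated for 6 h with vehicle or the agonist at 50 μM. Cells were then harvested, and MX1 and OAS1 expression was measured by RT-qPCR.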
In general terms: In qPCR the cycle at which signal appears reflects the starting amount.

Assay [3] deals with THP-1. Nature of the assay: Upregulation of OAS1 expression in human THP-1 cells at 50 uM measured after 6 hrs by RT-qPCR analysis. It counts as functional, cell-based. Summed up: as §1
For assay [4], the system named is Macrophage. Put plainly: Upregulation of MX1 expression in human Primary macrophage measured after 6 hrs by RT-qPCR analysis. It counts as functional, cell-based. The method in brief:
(§2)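 CD14+ monocytes from 3 healthy donors with STING G230 alleles were differentiated into macrophages with M-CSF. Cells were transduced with FG12-EF1p-EGFRt-p2A-STINGA230 lentivirus, mock-transduced or left untransduced. Three days after transduction they were stimulated for 6 h with DMSO vehicle or the agonist, and MX1 and IRF7 expression was measured by RT-qPCR.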

In assay [5] the test system is Macrophage. Nature of the assay: Upregulation of IRF7 expression in human Primary macrophage measured after 6 hrs by RT-qPCR analysis. It counts as functional, cell-based. Summed up: as §2
Assay [6] is described as follows: Upregulation of MX1 expression in human Primary macrophage transduced with lentivirus FG12-EFlp-EGFRt-p2A-STING A230 assessed as fold change measured after 6 hrs by RT-qPCR analysis. It counts as functional. Summed up:
as §2

Assay [7] in a line: Upregulation of IRF7 expression in human Primary macrophage transduced with lentivirus FG12-EFlp-EGFRt-p2A-STING A230 assessed as fold change measured after 6 hrs by RT-qPCR analysis. It counts as functional. Summed up: as §2
Assay [8] concerns PBMC. Nature of the assay: Induction of MX1 gene expression in human PBMC cells harbouring STING A230 allele at 50 uM measured after 6 hrs by RT-qPCR analysis. It counts as functional, cell-based. Summed up: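 Primary PBMCs from 15 independent healthy donors were exposed to 50 μM agonist for 6 h. The 2′,3′-cGAMP comparator was given at 1 μg/mL. Cells were then harvested, and MX1 expression was measured by RT-qPCR. Values come from the donor carrying the STINGA230 allele.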

Take `CCc1cc2c(ncn3c(SCC(=O)OC)nnc23)s1`: in assay [1], the pEC50 was 5.16.
On to `COC(=O)CSc1nnc2c3c(C)c(C)n(C)c3ncn12`, for which the EC50 entry in assay [1] is “Not Active”.
The same measure, in the same setting: next, `COC(=O)CSc1nnc2c3c(C)c(C)sc3nc(C)n12`: “Not Active”; `COC(=O)CSc1nnc2c3c(C)c(C)oc3ncn12`: “Not Active”.
On to `COC(=O)CSc1nnc2c3c4c(sc3ncn12)CCC4`, for which the pEC50 in assay [1] was 5.14.
As for `COC(=O)CNC(=O)n1cnc2sc(C)c(C)c2c1=O`, the EC50 entry in assay [1] is reported as “Not Active”.
Still for that read-out and setting: next, `COC(=O)CCSc1nnc2c3c(C)c(C)sc3ncn12`: “Not Active”.
Take `COC(=O)CSc1nnc2c3c4c(sc3ncn12)CCCC4`: the EC50 result in assay [1] is “Not Active”.
The same measure, in the same setting: next, `COC(=O)COc1nnc2c3c(C)c(C)sc3ncn12`: “Not Active”.
For the compound `COCc1sc2ncn3c(SCC(=O)OC)nnc3c2c1C`, the pEC50 in assay [1] was 4.63.
In the case of `COC(=O)CSc1nnc2c3cc(OC)c(OC)cc3ncn12`, the EC50 result in assay [1] is “Not Active”.
Still for that read-out and setting: under `COC(=O)CCc1nnc2c3c(C)c(C)sc3ncn12` stands “Not Active”; under `COC(=O)Cc1nnc2c3c(C)c(C)sc3ncn12`, “Not Active”.
Consider `CCOC(=O)CSc1nnc2c3c(C)c(C)sc3ncn12`, for which, in assay [1], the pEC50 was 5.06.
Regarding `COC(=O)CSc1nnc2c3c(C)c(Br)sc3ncn12`, the pEC50 in assay [1] was 4.94.
Consider `COC(=O)CSc1nnc2c3c(C)c(C)sc3ncn12`, for which the pEC50 in assay [1] was 5.24. The result in assay [2], in assay [3] and in assay [8] was Active. For the same compound, the result in assay [4] and in assay [5] was inactive. In addition, the “fold change (FC)” value was determined as 10 in assay [6] and 5 in assay [7].
`COC(=O)C[S+]([O-])c1nnc2c3c(C)c(C)sc3ncn12` (configuration not stated): in assay [1], the EC50 entry is recorded as “Not Active”.
Same read-out and setting: under `COC(=O)CSc1ncc2c3c(C)c(C)sc3ncn12` stands “Not Active”; under `Cc1sc2ncn3c(SC4CCOC4=O)nnc3c2c1C` (configuration not stated), “Not Active”; under `Cc1sc2ncn3c(SCC(=O)OC(C)(C)C)nnc3c2c1C`, “Not Active”.
On to `Cc1sc2ncn3c(SCC(=O)OC(C)C)nnc3c2c1C`, for which, in assay [1], the pEC50 was 4.87.
As to `Cc1sc2ncn3c(Sc4nnn[nH]4)nnc3c2c1C`, the EC50 entry in assay [1] is recorded as “Not Active”.
Same read-out and setting: under `COC(=O)CSc1nnc2c3c(C)c(C)sc3ccn12` stands “Not Active”; under `COCc1c(C)sc2ncn3c(SCC(=O)OC)nnc3c12`, “Not Active”; under `COC(=O)CSc1nnc2c3ccsc3ncn12`, “Not Active”.

By pEC50 is commonly meant the EC50 on a negative log10 scale, so that one unit is a factor of ten.
